Rows were chosen to be rich in hits. Some 4.6% of all compounds tested hit in one or more screens of this group.
TAAR1 antagonist = human TAAR1 antagonism | Q96RJ0 | CHO RD-HGA16 TAAR1, Fluo-8 calcium fluorescence, antagonist | inhibition, % at 3 µM | 360,000 compounds, 1.5% hits | AID 624466;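 active = inhibition above a per-plate cutoff, the mean inhibition of test compounds on that plate plus 3 SD, cut at about 49% in these data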
Target sequence (Q96RJ0 whole entry, looked up): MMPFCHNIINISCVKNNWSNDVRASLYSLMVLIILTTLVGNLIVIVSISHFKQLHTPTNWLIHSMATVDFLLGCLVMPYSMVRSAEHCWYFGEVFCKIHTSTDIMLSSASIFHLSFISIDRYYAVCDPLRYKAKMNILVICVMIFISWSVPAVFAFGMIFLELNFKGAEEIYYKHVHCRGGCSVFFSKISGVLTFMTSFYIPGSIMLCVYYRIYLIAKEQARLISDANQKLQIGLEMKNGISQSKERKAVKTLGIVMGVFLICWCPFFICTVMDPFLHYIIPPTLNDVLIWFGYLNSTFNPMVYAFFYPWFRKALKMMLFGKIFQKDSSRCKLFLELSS
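Test system: CHO RD-HGA16 cells bearing hTAAR1 | Reagent: β-PEA, EC80 | Compound dosing: 3 µM, single point | Schedule: Dye loading 75 min at 37 °C, then 30 min room temperature | Signal: Calcium fluorescence with Fluo-8 | Evaluation: Percent inhibition of PEA-evoked calcium signal, max/basal emission ratio | Control set: DMSO-only wells and EC80 β-PEA-stimulated wells | Repeats: Singlicate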
TAAR1 ag = agonists of human TAAR1; Q96RJ0; CHO RD-HGA16 TAAR1, Fluo-8 calcium fluorescence; vehicle wells 0%, saturating PEA agonist 100%; activation, % at 3 µM; 360,000 compounds, 0.99% hits;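 active = activation above the mean activation of all test compounds in the run plus 3 SD, cut at about 38% in these data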
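System: CHO-derived RD-HGA16 cells with stable Gα16 and human TAAR1. Times: 17-24 h plating, Fluo-8 75 min 37 °C, 30 min RT. Measured by: calcium-sensitive Fluo-8 signal, excitation 470-495, emission 515-575 nm. Read-out basis: % activation relative to PEA EC100 response. Control set: DMSO and PEA EC100. Repeats: no replicates (n 1).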
CHO parental Ca = signal in parental CHO cells, OX1R antagonist counter-screen | AID 463079 | parental CHO-K1, ATP-induced calcium, Fluo-8 fluorescence | inhibition, % at 5.6 µM | 330,000 compounds, 0.63% hits;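 active = inhibition above that plate's mean sample inhibition plus 3 SD, cut at about 26% in these data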
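Material – parental CHO cells · Reagent – ATP stimulus · Compound – single nominal dose of 5.6 µM per compound · Detection – Fluo-8 fluorescence · Read-out basis – percent inhibition of calcium signal · Controls – ATP-challenged DMSO wells low, unchallenged DMSO wells high · Repeats – no replicates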
OX1R antag-1 = antagonists of human orexin 1 receptor; inhibition, % at 5 µM; 330,000 compounds, 0.43% hits; O43613; CHO/OX1R cells, Fluo-8 calcium fluorescence, orexin A;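 active = inhibition above its plate's threshold, mean inhibition of all tested compounds on the plate plus 3 SD, cut at about 37% in these data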
OX1R antag-2 = antagonists of human orexin 1 receptor (OX1R) | OX1R-expressing cells, FRET antagonist read-out | 330,000 compounds, 1.8% hits | inhibition, % at 6.6 µM | O43613; in the data active = inhibition mostly above about 38%, no sharp cut-off; inactive = mostly below about 40%
GPR7 antagonist = antagonists of human GPR7 (neuropeptides B/W receptor 1); P48145; GPR7-expressing cells, fluorescence antagonist assay; inhibition, % at 4.4 µM; 290,000 compounds, 1.1% hits; AID 1861; in the data active = inhibition above about 16%, passing the limit was not always enough;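 also: cells stimulated with the agonist NPW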
Numbers stand for hits; . = inactive; / = no result shown.

SMILES	TAAR1 antagonist	TAAR1 ag	CHO parental Ca	OX1R antag-1	OX1R antag-2	GPR7 antagonist
O=C(NCc1ccco1)c1cccc2c1C(=O)c1ccc(/C=C/c3ccccc3)cc1S2(=O)=O	51	.	.	.	.	/
COCCCNCCCCOc1ccc(Br)cc1C	.	41	.	.	.	.
COC(=O)CC#C[C@H](C)[C@@H](NS(=O)(=O)c1ccc([N+](=O)[O-])cc1)C(C)(C)C	.	.	/	/	/	/
Cc1noc(C)c1CN1C(=O)c2ccc([N+](=O)[O-])cc2C1=O	.	.	.	.	53	.
CN1OC[C@@H]2CN3C(=Nc4cc(C(F)(F)F)cc(C(F)(F)F)c4)Sc4ccccc4[C@@H]3C[C@@H]21	.	.	/	/	/	/
C[C@@H]1ON(C)[C@H]2C[C@H]3c4cc(Br)ccc4CCN3C[C@@H]12	.	.	/	/	/	/
CCN(CC(=O)Nc1ccc(NC(C)=O)cc1)C(=O)/C=C/c1cn(-c2ccccc2)nc1-c1cccs1	58	.	.	.	.	/
N#CC1=C(SCC(=O)Nc2cccc3cccnc23)NC(=O)C(C#N)C12CCCCC2 (stereo unspecified)	.	.	.	.	39	.
Cn1cccc2[nH]c(=O)nc1-2	.	.	.	.	.	.
O=C(c1ccc([N+](=O)[O-])cc1[N+](=O)[O-])N1CCN(C(=O)C2CCCO2)CC1 (stereo unspecified)	.	.	.	.	34	/
O=c1[nH]cnc2ccc([N+](=O)[O-])cc12	.	.	.	.	52.3	.
C[C@H](CO)N1C[C@H](C)[C@@H](CN(C)C(=O)Nc2ccccc2)Oc2c(NC(=O)Nc3ccc(C(F)(F)F)cc3)cccc2C1=O	49	.	.	.	.	/
COc1ccc(NC(=O)Cn2c3ccccc3c3nc4n(c(=O)c32)CCS4)cc1OC	.	.	.	.	.	.
CCc1oc2ccccc2c1C(=O)c1cc(Br)c(O)c(Br)c1	.	.	.	.	76	.
Cc1cc(N2CCNC[C@H]2C)ccc1N1C[C@@H](C)O[C@@H](C)C1	.	.	/	/	/	/
O=C(O)CNC(=O)c1ccc(Sc2ccccc2)c([N+](=O)[O-])c1	.	.	.	.	64.0	.
Cc1ccc(Nc2ccc([N+](=O)[O-])nc2[N+](=O)[O-])cc1	.	.	.	.	62	.
C=CCNc1cccc2c1S(=O)(=O)N[C@H](Cc1ccccc1)CO2	.	.	/	/	/	/
COc1ccc(CCNC(=O)c2ccc(NC(=O)CC3SC(N4CCCC4)=NC3=O)cc2)cc1OC (stereo unspecified)	.	.	/	/	/	/
O=C(N[C@H](Cc1ccccc1)C(=O)N(CCC1=CCCCC1)CC1CC1)[C@H]1O[C@@H](n2ccc(=O)[nH]c2=O)[C@H](O)[C@@H]1O	.	.	/	/	/	/
CCOc1ccc(CC(=O)Nc2sc(Cc3ccccc3)c(C)c2C(N)=O)cc1OCC	.	.	.	.	57	.
COc1ccc(Cl)cc1NC(=O)C(C)N1CCN(c2ccccn2)CC1 (stereo unspecified)	.	.	.	.	.	.
Cn1c(=O)c2[nH]c(Cc3cccc4ccccc34)nc2n(C)c1=O	.	.	/	/	/	/
CCCCOc1ncnc2c1[nH]c1ccc(C)cc12	.	.	55.6	.	.	.
Cc1ccccc1C(=O)Nc1ccccc1C(=O)NCc1ccccc1	49	.	.	.	.	.
O=C(CN1C(=O)c2cccc([N+](=O)[O-])c2C1=O)NCc1ccccc1	.	.	.	.	.	.
O=C(NCc1ccc(Br)cc1)OC1CC2CC1[C@H]1CCCCN1C2=O (stereo partly specified)	.	.	/	/	/	/
O=C(NCCC1=CCCCC1)c1cc(COc2c(F)cccc2F)on1	.	.	.	.	.	.
O=S1(=O)N[C@H](Cc2ccccc2)COc2cc(Br)ccc21	.	.	/	/	/	/

High-throughput results as filed in PubChem.
